In ChEMBL document CHEMBL2151003, “Synthesis and antitumor activity of ring A modified glycyrrhetinic acid derivatives” (Eur J Med Chem, 2011):
Active and inactive are the calls of the source. The rule behind the calls is not given here.

Columns and labels:
SW-1736 = assay: Cytotoxicity against human SW1736 cells after 96 hrs by SRB assay; type: functional, cell-based
Summary of the method: (§1)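 Monolayer cultures in RPMI 1640 with 10% heat-inactivated FBS and penicillin/streptomycin, 37 °C, 5% CO2. Exponentially growing cells were seeded, then treated 24 h later with serial dilutions (0–30 µM; DMSO or DMF ≤0.5% final) for 96 h. Cells were fixed with 10% TCA at 4 °C, stained with 0.4% SRB and solubilized in 10 mM Tris base; A570 was read. IC50 came from semi-log dose–response curves, ≥3 independent experiments.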

DLD-1 = assay: Cytotoxicity against human DLD1 cells after 96 hrs by SRB assay; type: functional, cell-based; summary of the method: as §1
A2780 = assay: Cytotoxicity against human A2780 cells after 96 hrs by SRB assay; type: functional, cell-based; summary of the method: as §1
[1] = Cytotoxicity against human Lipo cells after 96 hrs by SRB assay; type: functional, cell-based; summary of the method: as §1
A549 [2] = assay: Cytotoxicity against human A549 cells after 96 hrs by SRB assay; type: functional, cell-based; summary of the method: as §1
[3] = Cytotoxicity against human 518A2 cells after 96 hrs by SRB assay; type: functional, cell-based; summary of the method: as §1
MCF7 = assay: Cytotoxicity against human MCF7 cells after 96 hrs by SRB assay; type: functional, cell-based; summary of the method: as §1
[4] = Cytotoxicity against human A253 cells after 96 hrs by SRB assay; type: functional, cell-based; summary of the method: as §1
8505C = assay: Cytotoxicity against human 8505C cells after 96 hrs by SRB assay; type: functional, cell-based; summary of the method: as §1
HT-29 = assay: Cytotoxicity against human HT-29 cells after 96 hrs by SRB assay; type: functional, cell-based; summary of the method: as §1
HCT-116 = assay: Cytotoxicity against human HCT116 cells after 96 hrs by SRB assay; type: functional, cell-based; summary of the method: as §1
A-431 = assay: Cytotoxicity against human A431 cells after 96 hrs by SRB assay; type: functional, cell-based; summary of the method: as §1
A549 [5] = assay: Induction of apoptosis in human A549 cells assessed as apoptotic effect at 20 uM after 24 to 48 hrs by trypan blue cell counting analysis; type: functional
Summary of the method: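 A549 cells (approx. 500,000 per flask) were grown 24 h, then given compound-containing medium for about 24–48 h. Collected cells were pelleted, washed in PBS and mixed 1:1 with 0.4% trypan blue in PBS, pH 7.2. An automated counter distinguished cells with intact and with damaged membranes. Results are % apoptosis ± standard error, 6 experiments each.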

A549 [6] = assay: Induction of apoptosis in human A549 cells assessed as appearance of green fluorescent cells at 20 uM after 24 to 48 hrs by acridine orange/ethidium bromide staining based fluorescence microscopy; type: functional, cell-based
Summary of the method: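 Approx. 500,000 A549 cells per flask were grown 24 h, then exposed to compound-containing medium for 24–48 h. Cells from the supernatant were pelleted, washed and resuspended in PBS, mixed with AO/EB and examined by fluorescence microscopy. Green fluorescence was scored as apoptotic and red nuclei as necrotic; the read-out is qualitative.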

Row | Compound | IC50 (SW-1736) | IC50 (DLD-1) | IC50 (A2780) | IC50 [1] | IC50 (A549 [2]) | IC50 [3] | IC50 (MCF7) | IC50 [4] | IC50 (8505C) | IC50 (HT-29) | IC50 (HCT-116) | IC50 (A-431) | Activity (A549 [5]) | Activity (A549 [6])
1 | CCOC(=O)[C@@]1(C)CC[C@]2(C)CC[C@]3(C)C(=CC(=O)[C@@H]4[C@@]5(C)CCC(=O)C(C)(C)[C@@H]5CC[C@]43C)[C@@H]2C1 | > 30 µmol | > 30 µmol | > 30 µmol | > 30 µmol | > 30 µmol | > 30 µmol | > 30 µmol | > 30 µmol | > 30 µmol |  |  |  |  | 
2 | CCOC(=O)[C@@]1(C)CC[C@]2(C)CC[C@]3(C)C(=CC(=O)[C@@H]4[C@@]5(C)CC=CC(C)(C)[C@@H]5CC[C@]43C)[C@@H]2C1 |  | > 30 µmol |  | > 30 µmol | > 30 µmol | > 30 µmol | > 30 µmol | > 30 µmol |  | > 30 µmol | > 30 µmol | > 30 µmol |  | 
3 | COC(=O)[C@@]1(C)CC[C@]2(C)CC[C@]3(C)C(=CC(=O)[C@@H]4[C@@]5(C)CC[C@H](OC(=O)[C@@H](N)CSCc6ccccc6)C(C)(C)[C@@H]5CC[C@]43C)[C@@H]2C1 | 15.69 µmol | > 30 µmol |  | 16.72 µmol | 17.9 µmol | 16.78 µmol |  | 15.84 µmol | 15.45 µmol |  |  |  | 60.64% | Active
4 | CCCCCCCCO/N=C1\CC[C@]2(C)[C@H]3C(=O)C=C4[C@@H]5C[C@@](C)(C(=O)OC)CC[C@]5(C)CC[C@@]4(C)[C@]3(C)CC[C@H]2C1(C)C | 17.77 µmol | > 30 µmol | 19.73 µmol | > 30 µmol | > 30 µmol | > 30 µmol | 26.35 µmol | > 30 µmol | > 30 µmol |  |  |  |  | 
5 | COC(=O)[C@@]1(C)CC[C@]2(C)CC[C@]3(C)C(=CC(=O)[C@@H]4[C@@]5(C)CC[C@H](OC(=O)[C@H](CO[Si](C)(C)C(C)(C)C)NC(=O)OC(C)(C)C)C(C)(C)[C@@H]5CC[C@]43C)[C@@H]2C1 |  | > 30 µmol |  | > 30 µmol | > 30 µmol | > 30 µmol |  | 28.59 µmol | > 30 µmol |  |  |  |  | 
6 | COC(=O)[C@@]1(C)CC[C@]2(C)CC[C@]3(C)C(=CC(=O)[C@@H]4[C@@]5(C)CCC(=O)C(C)(C)[C@@H]5CC[C@]43C)[C@@H]2C1 | 29.09 µmol | > 30 µmol | > 30 µmol | > 30 µmol | > 30 µmol | > 30 µmol | > 30 µmol | > 30 µmol | > 30 µmol |  |  |  |  | 
7 | C=C(C)[C@@H]1CC[C@]2(C)[C@H](C(=O)C=C3[C@@H]4C[C@@](C)(C(=O)OCC)CC[C@]4(C)CC[C@]32C)[C@@]1(C)CCC(=O)O | > 30 µmol | > 30 µmol | > 30 µmol | > 30 µmol | > 30 µmol | > 30 µmol | > 30 µmol | > 30 µmol | > 30 µmol |  |  |  |  | 
8 | COC(=O)[C@@]1(C)CC[C@]2(C)CC[C@]3(C)C(=CC(=O)[C@@H]4[C@@]5(C)CC[C@H](OC(=O)[C@H](CSCc6ccccc6)NC(=O)OC(C)(C)C)C(C)(C)[C@@H]5CC[C@]43C)[C@@H]2C1 | > 30 µmol | > 30 µmol |  | > 30 µmol | > 30 µmol | > 30 µmol |  | > 30 µmol | > 30 µmol |  |  |  |  | 
9 | COC(=O)[C@@]1(C)CC[C@]2(C)CC[C@]3(C)C(=CC(=O)[C@@H]4[C@@]5(C)Cc6nccnc6C(C)(C)[C@@H]5CC[C@]43C)[C@@H]2C1 | > 30 µmol | > 30 µmol | > 30 µmol | > 30 µmol | > 30 µmol | > 30 µmol | > 30 µmol | > 30 µmol | > 30 µmol |  |  |  |  | 
10 | CCOC(=O)[C@@]1(C)CC[C@]2(C)CC[C@]3(C)C(=CC(=O)[C@@H]4[C@@]5(C)CC[C@H](OC(=O)CCC(=O)O)C(C)(C)[C@@H]5CC[C@]43C)[C@@H]2C1 |  | > 30 µmol |  | > 30 µmol | > 30 µmol | 28.99 µmol |  | > 30 µmol | > 30 µmol |  |  |  |  | 
11 | COC(=O)[C@@]1(C)CC[C@]2(C)CC[C@]3(C)C(=CC(=O)[C@@H]4[C@@]5(C)CC/C(=N\OC(C)C)C(C)(C)[C@@H]5CC[C@]43C)[C@@H]2C1 | > 30 µmol | > 30 µmol | > 30 µmol | > 30 µmol | > 30 µmol | > 30 µmol | > 30 µmol | > 30 µmol | > 30 µmol |  |  |  |  | 
12 | CCOC(=O)[C@@]1(C)CC[C@]2(C)CC[C@]3(C)C(=CC(=O)[C@@H]4[C@@]5(C)C[C@H]6O[C@H]6C(C)(C)[C@@H]5CC[C@]43C)[C@@H]2C1 |  | > 30 µmol |  | > 30 µmol | > 30 µmol | > 30 µmol | > 30 µmol | > 30 µmol |  | > 30 µmol | > 30 µmol | > 30 µmol |  | 
13 | COC(=O)[C@@]1(C)CC[C@]2(C)CC[C@]3(C)C(=CC(=O)[C@@H]4[C@@]5(C)CC[C@H](OS(=O)(=O)c6ccc(C)cc6)C(C)(C)[C@@H]5CC[C@]43C)[C@@H]2C1 |  | > 30 µmol |  | > 30 µmol | > 30 µmol | > 30 µmol |  | > 30 µmol | > 30 µmol |  |  |  |  | 
14 | CCOC(=O)[C@@]1(C)CC[C@]2(C)CC[C@]3(C)C(=CC(=O)[C@@H]4[C@@]5(C)CCC(=O)OC(C)(C)[C@@H]5CC[C@]43C)[C@@H]2C1 | 12.71 µmol | > 30 µmol | 15 µmol | > 30 µmol | > 30 µmol | > 30 µmol | 20.58 µmol | 28.73 µmol | > 30 µmol |  |  |  |  | 
15 | COC(=O)[C@@]1(C)CC[C@]2(C)CC[C@]3(C)C(=CC(=O)[C@@H]4[C@@]5(C)CC[C@H](OC(=O)[C@@H](N)CSSC[C@H](N)C(=O)O[C@H]6CC[C@]7(C)[C@H]8C(=O)C=C9[C@@H]%10C[C@@](C)(C(=O)OC)CC[C@]%10(C)CC[C@@]9(C)[C@]8(C)CC[C@H]7C6(C)C)C(C)(C)[C@@H]5CC[C@]43C)[C@@H]2C1 | 16.82 µmol | > 30 µmol |  | 22.6 µmol | 18.75 µmol | 24.54 µmol |  | 19.07 µmol | 15.1 µmol |  |  |  | 40.91% | Active
16 | COC(=O)[C@@]1(C)CC[C@]2(C)CC[C@]3(C)C(=CC(=O)[C@@H]4[C@@]5(C)CC[C@H](OC(=O)[C@H](CSC(=O)OC(C)(C)C)NC(=O)OC(C)(C)C)C(C)(C)[C@@H]5CC[C@]43C)[C@@H]2C1 | > 30 µmol | > 30 µmol |  | > 30 µmol | > 30 µmol | > 30 µmol |  | > 30 µmol | > 30 µmol |  |  |  |  | 
17 | C=C(C)[C@@H]1CC[C@]2(C)[C@H](C(=O)C=C3[C@@H]4C[C@@](C)(C(=O)OCC)CC[C@]4(C)CC[C@]32C)[C@@]1(C)CCC(=O)OCC | 26.74 µmol | > 30 µmol | 5.89 µmol | > 30 µmol | > 30 µmol | 9.28 µmol | 25.42 µmol | > 30 µmol | > 30 µmol |  |  |  |  | 
18 | COC(=O)[C@@]1(C)CC[C@]2(C)CC[C@]3(C)C(=CC(=O)[C@@H]4[C@@]5(C)CC[C@H](OC(=O)CCC(=O)O)C(C)(C)[C@@H]5CC[C@]43C)[C@@H]2C1 |  | > 30 µmol |  | > 30 µmol | > 30 µmol | > 30 µmol |  | > 30 µmol | > 30 µmol |  |  |  |  | 
19 | CCOC(=O)[C@@]1(C)CC[C@]2(C)CC[C@]3(C)C(=CC(=O)[C@@H]4[C@@](C)(CCC(=O)O)[C@H](C(C)(C)O)CC[C@]43C)[C@@H]2C1 | > 30 µmol | > 30 µmol | > 30 µmol | > 30 µmol | > 30 µmol | > 30 µmol | > 30 µmol | > 30 µmol | > 30 µmol |  |  |  |  | 
